pIC50: −log10 of the molar value. The source made the active and inactive calls. No cut-off for these calls is given here.
Tests used:
[1] = Cell cycle arrest in human PC3 cells assessed as accumulation at G0/G1 phase at 5 uM after 24 hrs by propidium iodide staining-based flow cytometry (reference value: 39.20%); type: functional; conditions: PC-3
How it was run: (§1)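 PC-3 cells given compound at 5, 10, 15, 20 or 30 μM, or 0.1% DMSO vehicle, for 24 h; stained with propidium iodide and analysed by flow cytometry for G0/G1, S and G2/M fractions.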

[2] = Cell cycle arrest in human PC3 cells assessed as accumulation at S phase at 5 uM after 24 hrs by propidium iodide staining-based flow cytometry (reference value: 27.26%); type: functional; conditions: PC-3; how it was run: as §1
[3] = Cell cycle arrest in human PC3 cells assessed as accumulation at G2/M phase at 5 uM after 24 hrs by propidium iodide staining-based flow cytometry (reference value: 33.04%); type: functional; conditions: PC-3; how it was run: as §1
[4] = Cell cycle arrest in human PC3 cells assessed as accumulation at S phase at 10 uM after 24 hrs by propidium iodide staining-based flow cytometry (reference value: 27.26%); type: functional; conditions: PC-3; how it was run: as §1
[5] = Cell cycle arrest in human PC3 cells assessed as accumulation at G2/M phase at 10 uM after 24 hrs by propidium iodide staining-based flow cytometry (reference value: 33.04%); type: functional; conditions: PC-3; how it was run: as §1
[6] = Cell cycle arrest in human PC3 cells assessed as accumulation at G2/M phase at 15 uM after 24 hrs by propidium iodide staining-based flow cytometry (reference value: 33.04%); type: functional; conditions: PC-3; how it was run: as §1
[7] = Cell cycle arrest in human PC3 cells assessed as accumulation at G0/G1 phase at 20 uM after 24 hrs by propidium iodide staining-based flow cytometry (reference value: 39.20%); type: functional; conditions: PC-3; how it was run: as §1
[8] = Cell cycle arrest in human PC3 cells assessed as accumulation at G2/M phase at 20 uM after 24 hrs by propidium iodide staining-based flow cytometry (reference value: 33.04%); type: functional; conditions: PC-3; how it was run: as §1
[9] = tested on: PC-3; experiment: Induction of apoptosis in human PC3 cells assessed as early apoptotic cells at 5 uM after 24 hrs by annexin V/propidium iodide staining-based flow cytometry (reference value: 5.7%); type: functional
How it was run: (§2)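 Phosphatidylserine exposure in PC-3 cells after 24 h at 0, 5, 10, 20 or 30 μM, by Alexa Fluor 488 annexin V/PI double staining and flow cytometry; early apoptotic = AV+/PI−, late apoptotic or dead = AV+/PI+.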

[10] = tested on: PC-3; experiment: Induction of apoptosis in human PC3 cells assessed as late apoptotic cells at 5 uM after 24 hrs by annexin V/propidium iodide staining-based flow cytometry (reference value: 2.1%); type: functional; how it was run: as §2
[11] = tested on: PC-3; experiment: Induction of apoptosis in human PC3 cells assessed as early apoptotic cells at 10 uM after 24 hrs by annexin V/propidium iodide staining-based flow cytometry (reference value: 5.7%); type: functional; how it was run: as §2
[12] = tested on: PC-3; experiment: Induction of apoptosis in human PC3 cells assessed as late apoptotic cells at 10 uM after 24 hrs by annexin V/propidium iodide staining-based flow cytometry (reference value: 2.1%); type: functional; how it was run: as §2
[13] = tested on: PC-3; experiment: Induction of apoptosis in human PC3 cells assessed as late apoptotic cells at 20 uM after 24 hrs by annexin V/propidium iodide staining-based flow cytometry (reference value: 2.1%); type: functional; how it was run: as §2
[14] = tested on: PC-3; experiment: Induction of apoptosis in human PC3 cells assessed as early apoptotic cells at 30 uM after 24 hrs by annexin V/propidium iodide staining-based flow cytometry (reference value: 5.7%); type: functional; how it was run: as §2
[15] = tested on: PC-3; experiment: Induction of apoptosis in human PC3 cells assessed as late apoptotic cells at 30 uM after 24 hrs by annexin V/propidium iodide staining-based flow cytometry (reference value: 2.1%); type: functional; how it was run: as §2
[16] = tested on: PC-3; experiment: Induction of apoptosis in human PC3 cells assessed as total apoptotic cells at 5 uM after 24 hrs by annexin V/propidium iodide staining-based flow cytometry; type: functional; how it was run: as §2
[17] = tested on: PC-3; experiment: Induction of apoptosis in human PC3 cells assessed as total apoptotic cells at 20 uM after 24 hrs by annexin V/propidium iodide staining-based flow cytometry; type: functional; how it was run: as §2
[18] = tested on: PC-3; experiment: Induction of apoptosis in human PC3 cells assessed as total apoptotic cells at 30 uM after 24 hrs by annexin V/propidium iodide staining-based flow cytometry; type: functional; how it was run: as §2
[19] = Induction of apoptosis in human PC3 cells assessed as upregulation of Bax expression after 24 hrs by Western blotting analysis; type: functional, cell-based; conditions: PC-3
How it was run: (§3)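 PC-3 cells exposed for 24 h to 0, 1, 5, 10, 20 or 30 μM; Bax, Bcl-2 and activated caspase-3 measured by Western blot, reported as Bax/Bcl-2 value.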

[20] = Induction of apoptosis in human PC3 cells assessed as upregulation of Bcl2 expression after 24 hrs by Western blotting analysis; type: functional, cell-based; conditions: PC-3, in the assay text read “upregulation of Bax/Bcl2 ratio” for “upregulation of Bcl2 expression”; how it was run: as §3
[21] = Induction of apoptosis in human PC3 cells assessed as upregulation of caspase3 level after 24 hrs by Western blotting analysis; type: functional, cell-based; conditions: PC-3; how it was run: as §3
[22] = tested on: PC-3; experiment: Antiproliferative activity against human PC3 cells assessed as reduction in cell viability at 1.5 to 100 uM by WST-8 assay in presence of 50 uM of norepinephrine; type: functional, cell-based
How it was run: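 PC-3 cells treated with compound at 100, 75, 50, 25, 12.5, 6.25, 3.0 and 1.5 μM alone or together with norepinephrine (20 or 50 μM); viability by WST-8. Mean ± SEM, two-way ANOVA with post-hoc tests.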

[23] = biological target: T1, Alpha-1A adrenergic receptor (Rattus norvegicus, UniProt P43140); experiment: Antagonist activity at Sprague-Dawley rat prostatic vas deferens adrenergic alpha-1A receptor after 20 mins; conditions: read-out: pA2 (converted)
T1 sequence (P43140 whole entry): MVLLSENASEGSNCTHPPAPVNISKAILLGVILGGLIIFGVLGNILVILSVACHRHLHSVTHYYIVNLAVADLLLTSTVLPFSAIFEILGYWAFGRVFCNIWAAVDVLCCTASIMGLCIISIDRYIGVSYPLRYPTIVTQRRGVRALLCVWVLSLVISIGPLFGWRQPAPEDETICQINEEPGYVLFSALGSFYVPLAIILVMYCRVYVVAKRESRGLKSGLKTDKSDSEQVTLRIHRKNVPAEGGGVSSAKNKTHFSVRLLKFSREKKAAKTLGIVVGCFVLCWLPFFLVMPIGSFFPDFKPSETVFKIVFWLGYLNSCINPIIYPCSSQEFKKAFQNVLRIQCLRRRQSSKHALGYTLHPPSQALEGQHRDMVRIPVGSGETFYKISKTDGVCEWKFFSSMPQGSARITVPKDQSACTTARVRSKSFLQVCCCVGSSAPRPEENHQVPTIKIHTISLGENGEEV
How it was run: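 Isolated rat tissues (prostatic vas deferens, spleen, thoracic aorta) contracted with cumulative norepinephrine; concentration-response curves recorded in presence of increasing antagonist concentrations, antagonism read as rightward curve shift. Mean ± SEM of five to eight separate experiments.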

[24] = organism: Rattus norvegicus; experiment: Selectivity ratio for Sprague-Dawley rat thoracic aorta adrenergic alpha-1D receptor to Sprague-Dawley rat spleen adrenergic alpha-1B receptor; type: tissue-based
[25] = Cytotoxicity against human PC3 cells after 48 hrs by WST-8 assay; type: functional, cell-based; conditions: PC-3, 48 h
[26] = organism: Rattus norvegicus; experiment: Selectivity ratio for Sprague-Dawley rat prostatic vas deferens adrenergic alpha-1A receptor to Sprague-Dawley rat spleen adrenergic alpha-1B receptor
[27] = organism: Rattus norvegicus; experiment: Selectivity ratio for Sprague-Dawley rat thoracic aorta adrenergic alpha-1D receptor to Sprague-Dawley rat prostatic vas deferens adrenergic alpha-1A receptor

Kb [23]: 0.00741 µM
Compound: COc1ccccc1N1CCN(CCCNC(=O)c2cc3ccccc3n2Cc2ccccc2)CC1
Activity [1]: 42.8%
Activity [2]: 23.7%
Activity [3]: 33.5%
Activity [4]: 15.2%
Activity [5]: 26.5%
Activity [6]: 14.9%
Activity [7]: 61.6%
Activity [8]: 16.2%
Activity [9]: 20.2%
Activity [10]: 3.5%
Activity [11]: 41.9%
Activity [12]: 9.2%
Activity [13]: 17.8%
Activity [14]: 50.4%
Activity [15]: 32.6%
Activity [16]: 23.7%
Activity [17]: 62.7%
Activity [18]: 83%
Activity [19]: Dose-dependent effect
Activity [20]: Dose-dependent effect
Activity [21]: Dose-dependent effect
Activity [22]: inactive
Ratio [24]: 47.9
pIC50 [25]: 4.80
Ratio [26]: 19.1
Ratio [27]: 2.6

Reference: ChEMBL document CHEMBL3414528, “Novel naftopidil-related derivatives and their biological effects as alpha1-adrenoceptors antagonists and antiproliferative agents” (Eur J Med Chem, 2015)
